From ChEMBL document CHEMBL1138747, “Synthesis and structure--activity relationship in a class of indolebutylpiperazines as dual 5-HT(1A) receptor agonists and serotonin reuptake inhibitors” (J Med Chem, 2004) come the findings set out here.

“And” between values parts separate entries of the source, which are not always exact repeats. Equal values may be shown once.

For experiment [1], the system named is Rattus norvegicus. The experiment in a line: Dose required to inhibit ultrasonic vocalisation on subcutaneous administered. The class given is functional. The note with it: sc, read-out: ID50 (the source's name). An outline of the steps:
(§1)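 Rat ultrasonic vocalization test. In a priming session, up to 10 grid-floor shocks were given (1.8 mA, 0.3 s, 20 s apart). Rats not vocalizing on three consecutive trials were excluded. Next day, rats were tested 2 h after dosing: five shocks, then vocalization duration recorded over 3 min. ID50 (dose for half-maximal inhibition) came from dose–response curves.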

In experiment [2] the target is 5-hydroxytryptamine receptor 7 (Rattus norvegicus, UniProt P32305). The experiment in a line: Inhibition of rat hydroxytryptamine 7 receptor.
Chain of 5-hydroxytryptamine receptor 7 (P32305 whole entry): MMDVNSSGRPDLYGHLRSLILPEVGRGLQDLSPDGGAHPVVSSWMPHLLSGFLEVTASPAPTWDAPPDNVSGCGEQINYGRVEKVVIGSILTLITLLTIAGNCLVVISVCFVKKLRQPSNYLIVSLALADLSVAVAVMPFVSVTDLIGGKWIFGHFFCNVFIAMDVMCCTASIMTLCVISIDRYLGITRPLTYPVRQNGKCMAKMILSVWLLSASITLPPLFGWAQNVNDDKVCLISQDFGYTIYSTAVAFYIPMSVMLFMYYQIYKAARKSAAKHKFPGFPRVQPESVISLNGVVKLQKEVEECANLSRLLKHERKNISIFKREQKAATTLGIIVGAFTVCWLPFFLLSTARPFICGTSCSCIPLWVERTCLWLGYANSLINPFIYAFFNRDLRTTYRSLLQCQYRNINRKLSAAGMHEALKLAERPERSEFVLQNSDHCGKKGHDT
For experiment [3], the system named is Rattus norvegicus. Description: Dose required to inhibit ultrasonic vocalisation on peroral administered. The format is functional. The note with it: po, read-out: ID50 (the source's name). The method, boiled down: as §1
Experiment [4] deals with 5-hydroxytryptamine receptor 1B (Rattus norvegicus, UniProt P28564). Description: Inhibition of rat hydroxytryptamine 1B receptor.
Chain of 5-hydroxytryptamine receptor 1B (P28564 whole entry): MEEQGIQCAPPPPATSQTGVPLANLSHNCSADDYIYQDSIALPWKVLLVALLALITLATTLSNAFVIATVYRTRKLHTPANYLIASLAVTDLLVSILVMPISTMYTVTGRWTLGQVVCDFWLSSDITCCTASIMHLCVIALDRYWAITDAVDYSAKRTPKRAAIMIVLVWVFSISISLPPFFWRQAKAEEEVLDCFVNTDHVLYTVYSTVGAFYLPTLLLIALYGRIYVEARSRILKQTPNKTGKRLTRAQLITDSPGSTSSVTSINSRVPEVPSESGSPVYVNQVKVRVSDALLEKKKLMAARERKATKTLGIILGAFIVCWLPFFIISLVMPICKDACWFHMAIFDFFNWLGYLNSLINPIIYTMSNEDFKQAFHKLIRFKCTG
Experiment [5] addresses T1, Adrenergic receptor alpha-1 (Homo sapiens, UniProt P35348+P25100+P35368).
T1 sequence (P35348 whole entry): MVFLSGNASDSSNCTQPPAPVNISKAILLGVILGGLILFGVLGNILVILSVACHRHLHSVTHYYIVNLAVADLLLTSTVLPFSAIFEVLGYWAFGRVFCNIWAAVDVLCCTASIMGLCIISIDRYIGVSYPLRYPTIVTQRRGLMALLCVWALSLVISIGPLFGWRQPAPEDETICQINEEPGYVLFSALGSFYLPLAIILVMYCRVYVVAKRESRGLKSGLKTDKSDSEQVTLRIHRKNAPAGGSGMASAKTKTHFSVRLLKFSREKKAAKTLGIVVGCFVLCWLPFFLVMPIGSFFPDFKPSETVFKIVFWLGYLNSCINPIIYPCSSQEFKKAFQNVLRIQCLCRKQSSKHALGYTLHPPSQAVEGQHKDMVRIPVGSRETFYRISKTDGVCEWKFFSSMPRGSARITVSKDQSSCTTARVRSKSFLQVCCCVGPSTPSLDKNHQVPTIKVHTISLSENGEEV
T1 sequence (P25100 whole entry): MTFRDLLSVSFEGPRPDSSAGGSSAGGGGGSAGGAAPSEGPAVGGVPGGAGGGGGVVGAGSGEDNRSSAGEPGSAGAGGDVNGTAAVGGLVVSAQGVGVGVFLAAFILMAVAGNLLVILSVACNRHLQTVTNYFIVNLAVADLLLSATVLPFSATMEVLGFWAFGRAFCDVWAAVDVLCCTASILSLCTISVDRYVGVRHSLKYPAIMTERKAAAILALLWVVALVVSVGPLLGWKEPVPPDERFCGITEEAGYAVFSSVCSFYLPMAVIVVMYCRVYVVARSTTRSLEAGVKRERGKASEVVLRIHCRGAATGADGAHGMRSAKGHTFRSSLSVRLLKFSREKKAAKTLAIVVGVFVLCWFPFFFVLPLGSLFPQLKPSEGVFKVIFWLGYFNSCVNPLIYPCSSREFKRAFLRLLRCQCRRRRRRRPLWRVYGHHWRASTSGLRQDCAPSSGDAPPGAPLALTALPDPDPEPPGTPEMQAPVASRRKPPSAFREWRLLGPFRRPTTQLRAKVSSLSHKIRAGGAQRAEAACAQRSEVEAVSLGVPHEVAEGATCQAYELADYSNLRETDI
T1 sequence (P35368 whole entry): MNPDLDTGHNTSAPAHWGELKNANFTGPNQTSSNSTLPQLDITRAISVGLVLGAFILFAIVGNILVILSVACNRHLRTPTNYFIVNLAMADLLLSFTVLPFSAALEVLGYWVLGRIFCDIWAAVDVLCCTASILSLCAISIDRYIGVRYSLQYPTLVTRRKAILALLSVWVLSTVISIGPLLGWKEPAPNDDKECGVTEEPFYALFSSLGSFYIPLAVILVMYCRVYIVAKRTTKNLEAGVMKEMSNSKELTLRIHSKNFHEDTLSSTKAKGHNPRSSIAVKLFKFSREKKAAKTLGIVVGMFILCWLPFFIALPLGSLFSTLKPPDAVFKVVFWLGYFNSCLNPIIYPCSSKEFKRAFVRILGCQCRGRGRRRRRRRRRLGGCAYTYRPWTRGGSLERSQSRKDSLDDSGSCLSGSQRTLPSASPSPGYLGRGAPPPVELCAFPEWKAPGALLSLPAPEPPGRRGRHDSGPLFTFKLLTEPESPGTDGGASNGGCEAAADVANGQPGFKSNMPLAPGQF
Description: Inhibition of alpha-1-adrenergic receptor. The format is protein assay.

Another experiment has as its target D(2) dopamine receptor (Rattus norvegicus, UniProt P61169). Description: Displacement of [3H]spiperone from dopamine D2 receptor of rat striatal membranes. The format is cell membranes, Membrane. The method, boiled down: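 IC50 from 5–10 compound concentrations, each in triplicate, taken as the concentration (nM) giving 50% inhibition of specific radioligand binding.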
In general terms: Loss of bound radioactivity is the signal in a displacement assay; it reports binding, not function.

Chain of D(2) dopamine receptor (P61169 whole entry): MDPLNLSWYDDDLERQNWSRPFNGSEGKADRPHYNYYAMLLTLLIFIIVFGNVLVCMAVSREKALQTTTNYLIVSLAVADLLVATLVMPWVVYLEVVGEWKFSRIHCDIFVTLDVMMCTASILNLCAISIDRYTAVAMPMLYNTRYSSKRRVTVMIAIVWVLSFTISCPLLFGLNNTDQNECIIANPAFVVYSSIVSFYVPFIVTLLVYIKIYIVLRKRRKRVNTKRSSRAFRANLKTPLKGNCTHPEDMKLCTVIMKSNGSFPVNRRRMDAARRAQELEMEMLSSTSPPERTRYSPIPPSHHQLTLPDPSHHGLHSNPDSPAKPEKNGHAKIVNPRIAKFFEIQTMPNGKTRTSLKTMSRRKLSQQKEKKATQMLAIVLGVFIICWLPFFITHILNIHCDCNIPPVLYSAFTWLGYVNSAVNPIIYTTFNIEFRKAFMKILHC

In the case of `N#Cc1ccc2[nH]cc(CCCCN3CCN(c4ccc5oc(C(N)=O)cc5c4)CC3)c2c1` [VILAZODONE], the ED50 in the experiment with Rattus norvegicus [1] was found to be 4 mg/kg; in the experiment on Rattus norvegicus [3], 13 mg/kg. In addition, the IC50 in experiment [2] was 3.9 µM; in experiment [4], 5 µM; in experiment [5] it was 1980 nM; at D(2) dopamine receptor, 95 nM and 666 nM.

Usually IC50 stands for the midpoint of a concentration-inhibition curve.
